Measurements: ChEMBL document CHEMBL5303300, “EUbOPEN Chemogenomics Library - Multiplex” (2023)
Several values for one entry are separate records, joined by “and”; a condition that tells them apart may be missing. Identical values can stand only once.

Test system: Fibroblast
Assay: Multiplex assay against human fibroblast
Format: toxicity, cell-based
Settings: number of replicates 2
Procedure, shortened: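 Hoechst33342, BioTracker Green Microtubule Cytoskeleton Dye, MitoTracker Red and Annexin V Alexa Fluor 680 were added to live cells at seeding, and imaging on a CQ1 microscope at 37°C and 5% CO2 followed compound addition. Gating by CellPathfinder machine learning separated cells into Hoechst high-intensity objects or normal cells, then normal cells into healthy, pyknosed or fragmented nuclei, then pyknosed cells into mitotic or apoptotic. Per cents of healthy-nucleus cells are reported for the tubulin, mitochondrial-mass and membrane-permeability phenotypes.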

[1] = 12 h, 1 µM, compound concentration 1 uM
[2] = 12 h, 10 µM, compound concentration 10 uM
[3] = 24 h, 1 µM, compound concentration 1 uM
[4] = 24 h, 10 µM, compound concentration 10 uM
[5] = 48 h, 1 µM, compound concentration 1 uM
[6] = 48 h, 10 µM, compound concentration 10 uM

## CCn1ccc(Nc2ncc3c(n2)-c2c(nn(C)c2-c2ccc(-c4cnn(C)c4)cc2Cl)CC3)n1
[1]
  Population Apoptotic (%): 36% and 33%
  Population Fragmented Nuclei (%): 11% and 9%
  Population Healthy Nuclei (%): 71% and 65%
  Population Hoechst High Intensity Objects (%): 0%
  Population Membrane Permeable-Phenotype (%): 8% and 7%
  Population Mitochondria Different-Phenotype (%): 1% and 2%
  Population Mitotic Cells (%): 63% and 66%
  Population Normal (%): 99%
  Population Pyknosed Nuclei (%): 17% and 25%
  Population Tubulin-Different-Phenotype (%): 14% and 18%
  Total Cell Count: 258 and 213
[2]
  Population Apoptotic (%): 51% and 48%
  Population Fragmented Nuclei (%): 11%
  Population Healthy Nuclei (%): 75% and 69%
  Population Hoechst High Intensity Objects (%): 0%
  Population Membrane Permeable-Phenotype (%): 5% and 6%
  Population Mitochondria Different-Phenotype (%): 2% and 1%
  Population Mitotic Cells (%): 48% and 51%
  Population Normal (%): 100%
  Population Pyknosed Nuclei (%): 13% and 19%
  Population Tubulin-Different-Phenotype (%): 56% and 41%
  Total Cell Count: 204 and 191
[3]
  Population Apoptotic (%): 40% and 49%
  Population Fragmented Nuclei (%): 10% and 7%
  Population Healthy Nuclei (%): 75% and 66%
  Population Hoechst High Intensity Objects (%): 0%
  Population Membrane Permeable-Phenotype (%): 2% and 6%
  Population Mitochondria Different-Phenotype (%): 0% and 1%
  Population Mitotic Cells (%): 59% and 50%
  Population Normal (%): 100% and 99%
  Population Pyknosed Nuclei (%): 13% and 25%
  Population Tubulin-Different-Phenotype (%): 7% and 8%
  Total Cell Count: 239 and 234
[4]
  Population Apoptotic (%): 60% and 55%
  Population Fragmented Nuclei (%): 8% and 6%
  Population Healthy Nuclei (%): 78% and 77%
  Population Hoechst High Intensity Objects (%): 0%
  Population Membrane Permeable-Phenotype (%): 1% and 4%
  Population Mitochondria Different-Phenotype (%): 1% and 2%
  Population Mitotic Cells (%): 40% and 44%
  Population Normal (%): 100% and 99%
  Population Pyknosed Nuclei (%): 12% and 15%
  Population Tubulin-Different-Phenotype (%): 62% and 39%
  Total Cell Count: 202 and 187
[5]
  Population Apoptotic (%): 71% and 69%
  Population Fragmented Nuclei (%): 13% and 12%
  Population Healthy Nuclei (%): 75% and 67%
  Population Hoechst High Intensity Objects (%): 0%
  Population Membrane Permeable-Phenotype (%): 2% and 3%
  Population Mitochondria Different-Phenotype (%): 0%
  Population Mitotic Cells (%): 28% and 30%
  Population Normal (%): 99% and 100%
  Population Pyknosed Nuclei (%): 11% and 19%
  Population Tubulin-Different-Phenotype (%): 6% and 7%
  Total Cell Count: 252 and 233
[6]
  Population Apoptotic (%): 84% and 82%
  Population Fragmented Nuclei (%): 14% and 8%
  Population Healthy Nuclei (%): 68% and 75%
  Population Hoechst High Intensity Objects (%): 0%
  Population Membrane Permeable-Phenotype (%): 2% and 3%
  Population Mitochondria Different-Phenotype (%): 4% and 3%
  Population Mitotic Cells (%): 15% and 17%
  Population Normal (%): 100%
  Population Pyknosed Nuclei (%): 16%
  Population Tubulin-Different-Phenotype (%): 56% and 38%
  Total Cell Count: 195 and 170

## CCNc1ccc(-c2nn(-c3ccccc3C)c3c2C(C)Cc2nc(NC(=O)OC)sc2-3)cn1.O=C(O)C(F)(F)F (configuration not stated)
[1]
  Population Apoptotic (%): 34% and 35%
  Population Fragmented Nuclei (%): 22% and 27%
  Population Healthy Nuclei (%): 60% and 57%
  Population Hoechst High Intensity Objects (%): 0%
  Population Membrane Permeable-Phenotype (%): 5% and 3%
  Population Mitochondria Different-Phenotype (%): 0% and 3%
  Population Mitotic Cells (%): 65%
  Population Normal (%): 100%
  Population Pyknosed Nuclei (%): 17% and 14%
  Population Tubulin-Different-Phenotype (%): 35% and 27%
  Total Cell Count: 255 and 278
[2]
  Population Apoptotic (%): 43% and 57%
  Population Fragmented Nuclei (%): 15% and 26%
  Population Healthy Nuclei (%): 66% and 61%
  Population Hoechst High Intensity Objects (%): 0% and 1%
  Population Membrane Permeable-Phenotype (%): 17% and 10%
  Population Mitochondria Different-Phenotype (%): 6% and 12%
  Population Mitotic Cells (%): 56% and 42%
  Population Normal (%): 100% and 98%
  Population Pyknosed Nuclei (%): 18% and 12%
  Population Tubulin-Different-Phenotype (%): 87% and 86%
  Total Cell Count: 216 and 211
[3]
  Population Apoptotic (%): 40% and 46%
  Population Fragmented Nuclei (%): 20% and 17%
  Population Healthy Nuclei (%): 64% and 70%
  Population Hoechst High Intensity Objects (%): 0%
  Population Membrane Permeable-Phenotype (%): 4% and 3%
  Population Mitochondria Different-Phenotype (%): 2% and 4%
  Population Mitotic Cells (%): 60% and 53%
  Population Normal (%): 100% and 99%
  Population Pyknosed Nuclei (%): 15% and 12%
  Population Tubulin-Different-Phenotype (%): 35% and 28%
  Total Cell Count: 225 and 233
[4]
  Population Apoptotic (%): 62% and 68%
  Population Fragmented Nuclei (%): 21% and 27%
  Population Healthy Nuclei (%): 62% and 65%
  Population Hoechst High Intensity Objects (%): 0%
  Population Membrane Permeable-Phenotype (%): 9% and 8%
  Population Mitochondria Different-Phenotype (%): 12%
  Population Mitotic Cells (%): 37% and 31%
  Population Normal (%): 99% and 100%
  Population Pyknosed Nuclei (%): 16% and 7%
  Population Tubulin-Different-Phenotype (%): 88%
  Total Cell Count: 195 and 209
[5]
  Population Apoptotic (%): 58% and 20%
  Population Fragmented Nuclei (%): 13% and 15%
  Population Healthy Nuclei (%): 77% and 78%
  Population Hoechst High Intensity Objects (%): 0%
  Population Membrane Permeable-Phenotype (%): 5% and 2%
  Population Mitochondria Different-Phenotype (%): 2% and 0%
  Population Mitotic Cells (%): 41% and 80%
  Population Normal (%): 100% and 99%
  Population Pyknosed Nuclei (%): 8% and 6%
  Population Tubulin-Different-Phenotype (%): 26% and 18%
  Total Cell Count: 208 and 225
[6]
  Population Apoptotic (%): 84% and 76%
  Population Fragmented Nuclei (%): 15% and 19%
  Population Healthy Nuclei (%): 65% and 64%
  Population Hoechst High Intensity Objects (%): 0%
  Population Membrane Permeable-Phenotype (%): 5% and 3%
  Population Mitochondria Different-Phenotype (%): 19% and 22%
  Population Mitotic Cells (%): 15% and 24%
  Population Normal (%): 100%
  Population Pyknosed Nuclei (%): 18% and 15%
  Population Tubulin-Different-Phenotype (%): 87% and 90%
  Total Cell Count: 169 and 157
